Laboratory results as given in ChEMBL document CHEMBL1155588, “Use of COMPARE analysis to discover functional analogues of bleomycin” (J Nat Prod, 2000).
Activity calls are given as the source filed them. The rule behind the calls is not given here.

Legend:
[1] = Induction of supercoiled pSP64 plasmid DNA cleavage assessed as increase in linear duplex form 3 at 10 uM by agarose gel electrophoresis
How it was run: (§1)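 Cell-free cleavage of supercoiled, covalently closed circular pSP64 plasmid DNA, with or without Cu2+. Reactions ran 1 h at 37 °C and were stopped with bromophenol blue in 30% glycerol. Products were resolved on 1% agarose containing 0.7 µg/mL ethidium bromide in Tris-borate-EDTA at 130 V for 3 h and viewed under UV. Forms I, II (nicked) and III (linear) were scored.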

[2] = Induction of pSP64 plasmid DNA relaxation by agarose gel electrophoresis in presence of Cu2+; how it was run: as §1
[3] = Induction of supercoiled pSP64 plasmid DNA cleavage assessed as increase in nicked form 2 at 500 nM by agarose gel electrophoresis in presence of Cu2+; how it was run: as §1
[4] = Induction of supercoiled pSP64 plasmid DNA cleavage assessed as increase in nicked form 2 at 1 uM by agarose gel electrophoresis; how it was run: as §1
[5] = Induction of supercoiled pSP64 plasmid DNA cleavage assessed as increase in nicked form 2 at 0.25 uM by agarose gel electrophoresis in presence of Cu2+; how it was run: as §1
[6] = Induction of supercoiled pSP64 plasmid DNA cleavage assessed as increase in linear duplex form 3 by agarose gel electrophoresis; how it was run: as §1
[7] = Induction of supercoiled pSP64 plasmid DNA cleavage assessed as increase in nicked form 2 at 10 uM by agarose gel electrophoresis; how it was run: as §1
[8] = Induction of supercoiled pSP64 plasmid DNA cleavage assessed as increase in nicked form 2 at 2.5 uM by agarose gel electrophoresis in presence of Cu2+; how it was run: as §1

Row | Activity [1] | Activity [2] | Activity [3] [%] | Activity [4] [%] | Activity [5] | Activity [6] | Activity [7] [%] | Activity [8] | Compound
1 | Active | Dose-dependent effect | > 50 | – | – | – | – | – | Oc1cc(O)c2c(c1)O[C@@H](c1ccc(O)c(O)c1)[C@@H](O)C2
2 | – | Dose-dependent effect | – | > 50 | Active | inactive | – | – | COc1cc([C@@H]2OC[C@@H]3[C@H]2CO[C@H]3c2cc(OC)c(O)c(OC)c2)cc(OC)c1O
3 | Active | Dose-dependent effect | > 50 | – | – | – | – | – | Oc1cc(O)c2c(c1)O[C@H](c1ccc(O)c(O)c1)[C@@H](O)C2
4 | – | Dose-dependent effect | – | – | – | inactive | > 50 | Active | COc1cc(C=O)cc(OC)c1O
